Measurements taken from ChEMBL document CHEMBL1124112, “Indoline analogues of idazoxan: potent alpha 2-antagonists and alpha 1-agonists” (J Med Chem, 1988).

Columns and labels:
[1] = biological target: T1, Adrenergic receptor alpha-2 (Rattus norvegicus) (UniProt P22086+P19328+P22909); assay: Antagonism at alpha-2 adrenergic receptor, determined as dose required to produce a two fold shift of the dose-response curve to UK-14304 on the twitch response in rat vas deferens; assay type: functional, tissue-based
In short: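 Pithed rats, iv. Antagonist given before a cumulative dose-response curve to UK-14,304 on the vas deferens twitch response. DR2 is the antagonist dose (μg/kg) giving a twofold shift of the curve. Separate groups of rats (n = 4-6).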

[2] = biological target: Adrenergic receptor alpha-1 (Rattus norvegicus) (UniProt P15823+P23944+P43140); assay: Agonism at alpha-1 adrenergic receptor, determined as the dose required to produce a two fold shift of the cirazoline on diastolic blood pressure.; assay type: functional, tissue-based; settings: Artery
[3] = test system: Adrenergic receptor alpha-1 (Rattus norvegicus); assay: […] towards alpha-1 adrenergic receptor determined as the dose required to produce a two fold shift of the cirazoline on diastolic blood pressure (in vitro); settings: Artery
[4] = test system: Adrenergic receptor alpha-2 (Rattus norvegicus); assay: Agonism at alpha-2 adrenergic receptor, determined as dose required to produce a two fold shift of the cumulative dose-response curve to UK-14304 on the twitch response in rat vas deferens.
Rattus norvegicus [5] = assay: In vivo antagonist dose producing two fold shift of cirazoline in pithed rats. (postjunctional); AG- agonist; assay type: functional, organism-based; settings: filed as agonist
In short: (§1)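 Pithed rats, iv. Antagonist given before a cumulative dose-response curve to cirazoline on diastolic blood pressure. DR2 is the antagonist dose (μg/kg) giving a twofold rightward shift. Separate groups of rats (n = 4-6).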

Rattus norvegicus [6] = assay: In vivo ED40 is the raising diastolic blood pressure by 40 mm Hg in pithed rats. (postjunctional); assay type: functional; settings: Artery
In short: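 Pithed rats, compound given iv in cumulative doses. ED40 is the dose (μg/kg) raising diastolic blood pressure by 40 mmHg. Separate groups of rats (n = 4-6).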

Rattus norvegicus [7] = assay: In vivo dose required to inhibit vas deferens contraction by 25% after pretreatment with prazosin in pithed rats. (prejunctional); assay type: functional
In short: (§2)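 Pithed rats pretreated with prazosin (1 mg/kg). Compound given iv in cumulative doses. ED25 is the dose (μg/kg) inhibiting vas deferens contraction by 25%. Separate groups of rats (n = 4-6).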

[8] = biological target: T1, Adrenergic receptor alpha-2 (Rattus norvegicus); assay: Antagonist potency towards alpha-2 adrenergic receptor determined as the dose required to produce a two fold shift of the dose-response curve to UK-14304 on the twitch response of the vas deferens (in vitro);AG- agonist; assay type: functional, tissue-based; settings: filed as agonist
Rattus norvegicus [9] = assay: In vivo antagonist dose producing two fold shift of cirazoline in pithed rats. (postjunctional);AG- agonist; assay type: functional, organism-based; settings: filed as agonist; in short: as §1
Rattus norvegicus [10] = assay: In vivo dose required to inhibit vas deferens contraction by 25% after pretreatment with prazosin in pithed rats. (prejunctional); ant- antagonist; assay type: functional, organism-based; settings: filed as antagonist; in short: as §2
Rattus norvegicus [11] = assay: In vivo antagonist dose producing two fold shift of UK-14,304 in pithed rats. (prejunctional)

T1 sequence (P19328 whole entry, looked up): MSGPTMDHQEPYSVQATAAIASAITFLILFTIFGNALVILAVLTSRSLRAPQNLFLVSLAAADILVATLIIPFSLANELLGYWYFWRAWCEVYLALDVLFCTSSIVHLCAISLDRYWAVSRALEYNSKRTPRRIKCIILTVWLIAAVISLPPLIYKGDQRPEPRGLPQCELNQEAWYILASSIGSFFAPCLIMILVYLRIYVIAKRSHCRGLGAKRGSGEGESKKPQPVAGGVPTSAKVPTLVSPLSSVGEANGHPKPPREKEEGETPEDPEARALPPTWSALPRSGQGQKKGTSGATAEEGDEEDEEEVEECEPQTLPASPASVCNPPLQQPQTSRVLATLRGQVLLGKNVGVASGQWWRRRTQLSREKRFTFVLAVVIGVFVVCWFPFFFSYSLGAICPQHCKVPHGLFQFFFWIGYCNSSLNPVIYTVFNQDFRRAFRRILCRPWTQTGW
T1 sequence (P22086 whole entry, looked up): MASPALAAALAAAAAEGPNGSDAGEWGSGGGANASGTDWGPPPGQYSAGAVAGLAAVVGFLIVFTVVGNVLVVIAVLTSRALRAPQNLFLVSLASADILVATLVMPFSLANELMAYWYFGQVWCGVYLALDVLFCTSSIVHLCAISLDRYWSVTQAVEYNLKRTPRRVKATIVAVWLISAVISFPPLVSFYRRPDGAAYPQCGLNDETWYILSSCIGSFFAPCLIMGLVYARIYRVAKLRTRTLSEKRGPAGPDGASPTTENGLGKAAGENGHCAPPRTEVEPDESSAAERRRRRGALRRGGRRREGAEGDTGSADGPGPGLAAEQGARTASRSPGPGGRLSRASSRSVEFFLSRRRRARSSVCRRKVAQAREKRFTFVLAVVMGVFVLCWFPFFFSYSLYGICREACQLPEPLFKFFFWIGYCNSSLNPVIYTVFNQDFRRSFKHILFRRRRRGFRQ
T1 sequence (P22909 whole entry, looked up): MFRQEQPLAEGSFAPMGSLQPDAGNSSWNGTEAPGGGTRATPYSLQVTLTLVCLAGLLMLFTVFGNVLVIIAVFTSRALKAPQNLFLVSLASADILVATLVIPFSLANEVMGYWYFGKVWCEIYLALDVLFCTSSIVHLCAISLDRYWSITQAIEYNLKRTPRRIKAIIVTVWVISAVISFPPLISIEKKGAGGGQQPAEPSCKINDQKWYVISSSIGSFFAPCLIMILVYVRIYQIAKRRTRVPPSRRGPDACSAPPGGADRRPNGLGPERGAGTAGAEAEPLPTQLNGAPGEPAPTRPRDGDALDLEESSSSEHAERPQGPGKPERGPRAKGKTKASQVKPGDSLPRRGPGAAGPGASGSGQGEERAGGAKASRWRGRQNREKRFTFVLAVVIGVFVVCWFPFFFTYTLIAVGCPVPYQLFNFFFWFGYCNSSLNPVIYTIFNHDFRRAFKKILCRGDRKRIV

SMILES | Prejunctional antagonist potency [1] | Postjunctional agonist potency [2] | Postjunctional antagonist potency [3] | Prejunctional agonist potency [4] | ED40 (Rattus norvegicus [5]) | ED40 (Rattus norvegicus [6]) [µg/kg] | ED25 (Rattus norvegicus [7]) [µg/kg] | Prejunctional antagonist potency [8] | ED40 (Rattus norvegicus [9]) | ED25 (Rattus norvegicus [10]) | DR2 (Rattus norvegicus [11]) [mg/kg]
c1ccc2c(c1)CC(C1=NCCN1)C2 | 0.4 | 0 | 0.8 | 0 | – | – | – | – | – | – | –
COc1cccc2c1CC(C1=NCCN1)N2C (stereo not drawn) | 0.27 | 0.62 | – | 0 | – | – | – | – | – | – | –
CN1c2c(Cl)cccc2CC1C1=NCCN1 (stereo not drawn) | – | 3.5 | – | 0.3 | Agonist | 1.4 | 2.2 | Agonist | – | – | –
CN1c2cccc(Br)c2CC1C1=NCCN1 (stereo not drawn) | – | 3.4 | – | 0.34 | – | 0.3 | 1.1 | Agonist | – | – | –
CN1c2cccc(O)c2CC1C1=NCCN1 (stereo not drawn) | – | 6.7 | – | 0.16 | – | 0.3 | 0.2 | Agonist | Agonist | – | –
CCN1c2ccc(Cl)cc2CC1C1=NCCN1 (stereo not drawn) | 8 | 5 | – | 0 | Agonist | 4.2 | – | – | – | Antagonist | 0.0059
CCN1c2ccccc2CC1(C)C1=NCCN1 (stereo not drawn) | 0.1 | 0.03 | – | 0 | – | – | – | – | – | – | –
CN1c2cc(Cl)ccc2CC1C1=NCCN1 (stereo not drawn) | – | 0.67 | – | 0.019 | – | – | – | Agonist | – | – | –
COc1cccc2c1N(C)C(C1=NCCN1)C2 (stereo not drawn) | – | 8 | – | 0.4 | – | – | – | Agonist | – | – | –
Nc1cc(Cl)c(N=C2NCCN2)c(Cl)c1 [APRACLONIDINE] | – | – | – | – | – | 0.7 | 0.4 | – | – | – | –
CN1c2cccc(F)c2CC1C1=NCCN1 (stereo not drawn) | – | 6 | – | 1 | – | – | 0.8 | Agonist | Agonist | – | 0.0008
CNC[C@H](O)c1cccc(O)c1 [PHENYLEPHRINE] | – | – | – | – | – | 0.9 | – | – | – | – | –
c1ccc2c(c1)CC(C1=NCCN1)O2 (stereo not drawn) | 1.7 | 0.01 | 0.16 | 0 | – | – | – | – | – | – | –
CCC1(C2=NCCN2)Cc2ccccc2N1C (stereo not drawn) | 0.005 | 0 | < 0.012 | 0 | – | – | – | – | – | – | –
c1ccc(COCCN2c3ccccc3CC2C2=NCCN2)cc1 (stereo not drawn) | 0.05 | 0 | 18 | 0 | – | – | – | – | – | – | –
CN1c2ccc(Cl)cc2CC1C1=NCCN1 (stereo not drawn) | 6.8 | 2 | – | 0 | Agonist | 14.3 | – | – | – | Antagonist | 0.0127
